From ChEMBL document CHEMBL1773060, “Two-step synthesis of novel, bioactive derivatives of the ubiquitous cofactor nicotinamide adenine dinucleotide (NAD)” (J Med Chem, 2011) come the findings set out here.

Assay [1] has as its target T1, NAD-dependent protein deacetylase sirtuin-1 (Homo sapiens) (UniProt Q96EB6).
T1 sequence (whole entry): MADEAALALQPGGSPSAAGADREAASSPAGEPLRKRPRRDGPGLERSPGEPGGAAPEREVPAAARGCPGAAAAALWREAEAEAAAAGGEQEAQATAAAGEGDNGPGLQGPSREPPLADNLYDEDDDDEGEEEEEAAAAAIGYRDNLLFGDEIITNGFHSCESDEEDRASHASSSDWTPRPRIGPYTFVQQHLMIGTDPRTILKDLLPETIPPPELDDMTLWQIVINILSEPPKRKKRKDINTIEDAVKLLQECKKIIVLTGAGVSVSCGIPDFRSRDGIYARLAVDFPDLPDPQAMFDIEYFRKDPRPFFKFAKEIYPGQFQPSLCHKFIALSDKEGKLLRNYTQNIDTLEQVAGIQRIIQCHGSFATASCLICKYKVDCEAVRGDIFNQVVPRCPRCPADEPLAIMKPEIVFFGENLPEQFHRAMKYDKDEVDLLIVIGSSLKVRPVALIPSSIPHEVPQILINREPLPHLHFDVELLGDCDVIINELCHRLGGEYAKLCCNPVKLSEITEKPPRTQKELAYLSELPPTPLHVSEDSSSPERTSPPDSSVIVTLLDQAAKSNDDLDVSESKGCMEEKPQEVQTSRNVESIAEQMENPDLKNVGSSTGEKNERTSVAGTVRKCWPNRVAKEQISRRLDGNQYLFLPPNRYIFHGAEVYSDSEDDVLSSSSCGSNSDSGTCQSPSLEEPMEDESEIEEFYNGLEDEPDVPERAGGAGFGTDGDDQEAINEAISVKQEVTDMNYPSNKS
Nature of the assay: Inhibition of human recombinant GST-tagged SIRT1 at 50 uM after 4 hrs by homogeneous fluorescent deacetylase assay.

Assay [2] has as its target T2, NAD-dependent protein deacetylase sirtuin-2 (Homo sapiens) (UniProt Q8IXJ6).
T2 sequence (whole entry): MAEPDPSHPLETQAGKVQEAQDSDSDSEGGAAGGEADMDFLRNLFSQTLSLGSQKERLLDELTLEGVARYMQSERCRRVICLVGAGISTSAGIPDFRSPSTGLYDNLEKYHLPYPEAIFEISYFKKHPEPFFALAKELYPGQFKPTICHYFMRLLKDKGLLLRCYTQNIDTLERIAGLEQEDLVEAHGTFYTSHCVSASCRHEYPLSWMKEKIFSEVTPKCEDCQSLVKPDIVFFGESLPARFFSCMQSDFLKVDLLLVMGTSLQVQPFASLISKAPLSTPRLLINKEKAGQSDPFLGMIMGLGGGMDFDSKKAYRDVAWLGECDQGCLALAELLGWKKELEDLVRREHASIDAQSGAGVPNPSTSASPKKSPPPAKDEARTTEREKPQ
Briefly: Inhibition of human recombinant N-terminally His6-tagged SIRT2 at 50 uM after 4 hrs by homogeneous fluorescent deacetylase assay.

Assay [3] addresses T2, NAD-dependent protein deacetylase sirtuin-2 (Homo sapiens). Nature of the assay: Activity at human recombinant GST-tagged SIRT2 assessed as conversion of […] at 500 uM by fluorescence-based assay. To be noted: in the assay text read “His6-tagged” for “GST-tagged”. The essentials: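 Analogues, with NAD for comparison, were supplied at 500 μM as cosubstrate in place of NAD, in 8.3% (v/v) DMSO. Reaction used Z-(Ac)Lys-AMC (10.5 μM), 4 h at 37 °C. Trypsin/nicotinamide development followed, then fluorescence at ex 390/em 460 nm. Conversion compared against a blank without cofactor.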

In assay [4] the target is T1, NAD-dependent protein deacetylase sirtuin-1 (Homo sapiens). Nature of the assay: Activity at human recombinant GST-tagged SIRT1 assessed as conversion of acetyllysine substrate to 7-amino-4-methylcoumarin at 500 uM by fluorescence-based assay.

Activity calls are given as the source filed them. The rule behind the calls is not given here. Bounds are passed on as bounds.

For orientation: inhibition means how much of the control response was suppressed. As for `Nc1ncnc2c1nc(Br)n2[C@@H]1O[C@H](CO)[C@@H](O)[C@H]1O`, the inhibition is under 10% in assay [1] and 16% in assay [2].
In the case of `Cc1ccc(-c2nc3c(N)ncnc3n2[C@@H]2O[C@H](COP(=O)(O)OP(=O)([O-])OC[C@H]3O[C@@H]([n+]4cccc(C(N)=O)c4)[C@H](O)[C@@H]3O)[C@@H](O)[C@H]2O)cc1`, the inhibition in assay [1] came to 20%.
Still for that read-out and setting: then `NC(=O)c1ccc[n+]([C@@H]2O[C@H](COP(=O)([O-])OP(=O)(O)OC[C@H]3O[C@@H](n4c(-c5ccc(Cl)cc5)nc5c(N)ncnc54)[C@H](O)[C@@H]3O)[C@@H](O)[C@H]2O)c1`, with 30%; and `NC(=O)c1ccc[n+]([C@@H]2O[C@H](COP(=O)([O-])OP(=O)(O)OC[C@H]3O[C@@H](n4c(Br)nc5c(N)ncnc54)[C@H](O)[C@@H]3O)[C@@H](O)[C@H]2O)c1`, with 31%.
Consider `COc1ccc(-c2nc3c(N)ncnc3n2[C@@H]2O[C@H](COP(=O)(O)OP(=O)([O-])OC[C@H]3O[C@@H]([n+]4cccc(C(N)=O)c4)[C@H](O)[C@@H]3O)[C@@H](O)[C@H]2O)cc1`, for which the inhibition in assay [1] worked out at 18%.
As for `Nc1ncnc2c1nc(-c1ccccc1)n2[C@@H]1O[C@H](CO)[C@@H](O)[C@H]1O`, the inhibition in assay [1] and in assay [2] was under 10% throughout.
In the case of `Nc1ncnc2c1nc(Br)n2[C@@H]1O[C@H](COP(=O)(O)O)[C@@H](O)[C@H]1O`, the inhibition in assay [1] and in assay [2] was under 10% in each case.
For `NC(=O)c1ccc[n+]([C@@H]2O[C@H](COP(=O)([O-])OP(=O)(O)OC[C@H]3O[C@@H](n4c(-c5ccccc5)nc5c(N)ncnc54)[C@H](O)[C@@H]3O)[C@@H](O)[C@H]2O)c1`, the inhibition in assay [1] came out at 17%. The result in assay [3] and in assay [4] was Active.
As for `NC(=O)c1ccc[n+]([C@@H]2O[C@H](COP(=O)([O-])OP(=O)(O)OC[C@H]3O[C@@H](n4c(-c5ccco5)nc5c(N)ncnc54)[C@H](O)[C@@H]3O)[C@@H](O)[C@H]2O)c1`, the inhibition in assay [1] stood at 16%; in assay [2], 35%.
